Laboratory results from ChEMBL document CHEMBL4138188, “Eurycomalactone Inhibits Expression of Endothelial Adhesion Molecules at a Post-Transcriptional Level” (J Nat Prod, 2017).
Activity calls are given as the source filed them. The rule behind the calls is not given here.

Tests used:
[1] = (§1) Inhibition of NF-kappaB in HUVECtert assessed as reduction in TNFalpha-induced VCAM-1 expression level pretreated for 30 mins followed by TNFalpha stimulation measured after 18 hrs by flow cytometry; design: species or system Homo sapiens
Outline: (§2)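 FITC-antibody surface staining, flow cytometry; expression relative to TNFα-stimulated control. Parthenolide 10 μM as positive control; means ± SD, n = 3, one-way ANOVA/Dunnett versus vehicle.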

Homo sapiens [2] = organism: Homo sapiens; assay: as §1; outline: as §2
[3] = Effect on basal ICAM-1 expression level in HUVECtert at 0.5 to 10 uM incubated for 30 mins by flow cytometry; type: ADME; details: human, 0.5 h
Outline: (§3)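 Unstimulated HUVECtert treated with 0.5−10 μM test agent without TNFα; surface VCAM-1, ICAM-1 or E-selectin stained with FITC-labelled antibodies and read by flow cytometry.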

[4] = Effect on basal E-selectin expression level in HUVECtert at 0.5 to 10 uM incubated for 30 mins by flow cytometry; type: ADME; details: human, 0.5 h; outline: as §3
Homo sapiens [5] = organism: Homo sapiens; assay: Cytotoxicity against HUVECtert assessed as reduction in cell viability after 18 hrs by resazurin dye based fluorescence assay; type: functional
Outline: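 HUVECtert (passage ≤15) seeded on gelatin-coated wells, grown 48 h, then exposed to test agent or 0.1% DMSO vehicle, with or without TNFα; digitonin 100 μg/mL as positive control. After 18 h, supernatant removed, cells washed, then 2 h with 10 μg/mL resazurin in PBS; metabolic conversion read relative to vehicle.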

[6] = target: T1, Inhibitor of nuclear factor kappa-B kinase subunit beta (Homo sapiens) (UniProt O14920); assay: Inhibition of IKKbeta phosphorylation level in TNFalpha-stimulated HUVECtert at 2 uM pretreated for 30 mins followed by TNFalpha stimulation measured after 5 to 15 mins by Western blot analysis
T1 sequence (whole entry): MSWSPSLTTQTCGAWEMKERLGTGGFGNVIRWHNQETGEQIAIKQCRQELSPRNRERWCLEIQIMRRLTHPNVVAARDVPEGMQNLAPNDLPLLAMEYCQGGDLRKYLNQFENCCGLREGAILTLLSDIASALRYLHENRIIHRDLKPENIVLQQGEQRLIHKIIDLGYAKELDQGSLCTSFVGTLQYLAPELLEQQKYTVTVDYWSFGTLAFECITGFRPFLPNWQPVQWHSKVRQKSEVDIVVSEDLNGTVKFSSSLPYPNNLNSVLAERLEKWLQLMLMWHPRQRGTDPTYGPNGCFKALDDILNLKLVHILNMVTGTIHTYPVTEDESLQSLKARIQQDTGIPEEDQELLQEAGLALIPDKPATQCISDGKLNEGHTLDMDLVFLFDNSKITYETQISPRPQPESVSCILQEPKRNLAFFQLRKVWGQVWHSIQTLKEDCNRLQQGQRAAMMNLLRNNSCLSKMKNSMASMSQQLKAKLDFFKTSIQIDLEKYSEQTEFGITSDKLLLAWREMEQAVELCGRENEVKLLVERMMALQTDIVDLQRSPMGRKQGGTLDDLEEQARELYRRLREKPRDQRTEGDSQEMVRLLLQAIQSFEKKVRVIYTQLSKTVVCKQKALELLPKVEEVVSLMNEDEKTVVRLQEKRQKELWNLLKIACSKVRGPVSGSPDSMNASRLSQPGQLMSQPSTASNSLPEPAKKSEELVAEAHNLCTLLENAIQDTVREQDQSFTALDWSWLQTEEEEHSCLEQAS
Outline: (§4)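 HUVECtert on gelatin-coated dishes pretreated with 2 μM agent or 0.1% DMSO, then TNFα 10 ng/mL; p-IKKα/β, p-IκBα and total IκBα immunoblotted at 5 or 15 min post-stimulation, actin loading control; means ± SD, n = 3, one-way ANOVA/Dunnett.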

[7] = target: T2, NF-kappa-B inhibitor alpha (Homo sapiens) (UniProt P25963); assay: Inhibition of IkappaBalpha degradation in TNFalpha-stimulated HUVECtert at 2 uM pretreated for 30 mins followed by TNFalpha stimulation measured after 5 to 15 mins by Western blot analysis; outline: as §4
T2 sequence (whole entry): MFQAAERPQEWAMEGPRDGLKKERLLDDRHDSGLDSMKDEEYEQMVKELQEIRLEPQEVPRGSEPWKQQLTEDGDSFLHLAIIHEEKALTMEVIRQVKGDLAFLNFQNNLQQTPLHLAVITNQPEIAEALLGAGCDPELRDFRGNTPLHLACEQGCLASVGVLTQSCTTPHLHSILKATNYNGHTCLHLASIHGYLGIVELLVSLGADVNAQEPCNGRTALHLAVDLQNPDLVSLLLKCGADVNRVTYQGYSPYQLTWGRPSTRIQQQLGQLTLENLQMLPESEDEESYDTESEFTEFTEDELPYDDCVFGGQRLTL

Homo sapiens [8] = organism: Homo sapiens; assay: Inhibition of NF-kappaB in HUVECtert assessed as reduction in TNFalpha-induced ICAM-1 mRNA expression level at 0.5 to 5 uM pretreated for 30 mins followed by TNFalpha stimulation measured after 4 hrs by qRT-PCR analysis
Homo sapiens [9] = organism: Homo sapiens; assay: Inhibition of NF-kappaB in HUVECtert assessed as reduction in TNFalpha-induced E-selectin mRNA expression level at 0.5 to 5 uM pretreated for 30 mins followed by TNFalpha stimulation measured after 2 hrs by qRT-PCR analysis
Homo sapiens [10] = organism: Homo sapiens; assay: Reduction in survivin level in HUVECtert at 2 uM measured up to 480 mins by Western blot analysis; type: functional
Outline: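 HUVECtert treated with 1 μM cycloheximide, 2 μM agent, vehicle, or left untreated for a time course; cyclin D1 or survivin by Western blot, actin loading control; means ± SD of three blots, one-way ANOVA/Dunnett versus untreated.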

Homo sapiens [11] = organism: Homo sapiens; assay: Inhibition of de novo protein synthesis in HUVECtert at 2 to 5 uM after 30 mins by Click-iT OPP/Alexa fluor 488 picolyl azide reagent based confocal fluorescence microscopy; type: functional
Outline: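 Cells on gelatin coverslips (24 h) exposed 30 min to agent (2 or 5 μM; cycloheximide 1, 3.5, 35 μM) or 0.1% DMSO, then 20 μM OPP for 30 min; formaldehyde fixation, Triton permeabilisation, Alexa 488 picolyl azide click reaction 30 min, nuclear counterstain; confocal imaging at 10×, constant gain and exposure.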

CC1=CC(=O)[C@@H](O)[C@@]2(C)[C@H]1CC(=O)[C@@]1(C)[C@H]3C(=O)O[C@H]([C@@H]3C)[C@H](O)[C@@H]12 [EURYCOMALACTONE]
IC50 [1]: 540 nM | inhibition (Homo sapiens [2]): Dose-dependent effect | Activity [3]: Non-Toxic | Activity [4]: Non-Toxic | Activity (Homo sapiens [5]): inactive | inhibition [6]: inactive | inhibition [7]: inactive | inhibition (Homo sapiens [8]): inactive | inhibition (Homo sapiens [9]): inactive | Activity (Homo sapiens [10]): inactive | inhibition (Homo sapiens [11]): Active
